In ChEMBL document CHEMBL1153398, “Synthesis, activity and molecular modeling of a new series of chromones as low molecular weight protein tyrosine phosphatase inhibitors” (Bioorg Med Chem, 2009):
The source made the active and inactive calls. The calls are words filed in the database; no cut-off is given here.

Legend:
[1] = target: T1, Low molecular weight phosphotyrosine protein phosphatase (Homo sapiens) (UniProt P24666); assay: Inhibition of human cloned LMW-PTP isoform 1 expressed in Escherichia coli TB1 at 20 uM
T1 sequence (whole entry): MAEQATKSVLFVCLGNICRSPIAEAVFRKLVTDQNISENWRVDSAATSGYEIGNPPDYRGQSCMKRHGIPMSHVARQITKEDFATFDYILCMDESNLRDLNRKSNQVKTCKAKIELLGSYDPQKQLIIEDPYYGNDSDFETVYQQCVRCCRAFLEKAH
Method in brief: (§1)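 GST-fused human enzymes (LMW-PTP IF1 or IF2, or PTP-1B) expressed in E. coli TB1, affinity-purified, thrombin-cleaved (3 h, 37 °C) and gel-filtered. […] Reaction stopped with 1 M KOH; p-nitrophenol read at 400 nm. Initial rates in triplicate; IC50 fitted to Vi/V° = IC50/(IC50+[I]); single-concentration lines give % inhibition.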

[2] = target: T1, Low molecular weight phosphotyrosine protein phosphatase (Homo sapiens); assay: Inhibition of human cloned LMW-PTP isoform 2 expressed in Escherichia coli TB1 at 20 uM; method in brief: as §1
[3] = target: T2, Tyrosine-protein phosphatase non-receptor type 1 (Homo sapiens) (UniProt P18031); assay: Inhibition of human cloned PTP1B expressed in Escherichia coli TB1 at 20 uM; method in brief: as §1
T2 sequence (whole entry): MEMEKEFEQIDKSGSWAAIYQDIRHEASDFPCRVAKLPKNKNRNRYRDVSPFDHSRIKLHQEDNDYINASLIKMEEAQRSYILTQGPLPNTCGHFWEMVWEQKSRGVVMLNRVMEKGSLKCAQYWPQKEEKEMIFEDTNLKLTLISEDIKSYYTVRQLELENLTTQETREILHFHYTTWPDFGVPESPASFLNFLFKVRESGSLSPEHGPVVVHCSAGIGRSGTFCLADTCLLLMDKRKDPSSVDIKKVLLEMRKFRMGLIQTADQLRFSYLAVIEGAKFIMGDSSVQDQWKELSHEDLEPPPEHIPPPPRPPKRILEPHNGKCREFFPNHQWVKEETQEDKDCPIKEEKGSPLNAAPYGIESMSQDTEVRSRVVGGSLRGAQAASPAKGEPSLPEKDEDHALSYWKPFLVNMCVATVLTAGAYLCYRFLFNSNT

[4] = target: T3, Low molecular weight phosphotyrosine protein phosphatase (Homo sapiens, UniProt P24666); assay: Inhibition of human cloned LMW-PTP isoform 1 expressed in Escherichia coli TB1
T3 sequence (P24666 whole entry): T1 sequence (whole entry)

[5] = target: T3, Low molecular weight phosphotyrosine protein phosphatase; assay: Inhibition of human cloned LMW-PTP isoform 2 expressed in Escherichia coli TB1
[6] = target: T4, Tyrosine-protein phosphatase non-receptor type 1 (Homo sapiens, UniProt P18031); assay: Inhibition of human cloned PTP1B expressed in Escherichia coli TB1; method in brief: as §1
T4 sequence (P18031 whole entry): T2 sequence (whole entry)

[7] = target: T1, Low molecular weight phosphotyrosine protein phosphatase (Homo sapiens); assay: Inhibition of human cloned LMW-PTP isoform 1 expressed in Escherichia coli TB1 at 15 uM; method in brief: as §1
[8] = target: T1, Low molecular weight phosphotyrosine protein phosphatase (Homo sapiens); assay: Inhibition of human cloned LMW-PTP isoform 2 expressed in Escherichia coli TB1 at 15 uM; method in brief: as §1
[9] = target: T2, Tyrosine-protein phosphatase non-receptor type 1 (Homo sapiens); assay: Inhibition of human cloned PTP1B expressed in Escherichia coli TB1 at 15 uM; method in brief: as §1
[10] = target: T3, Low molecular weight phosphotyrosine protein phosphatase; assay: Inhibition of human cloned LMW-PTP isoform 1 expressed in Escherichia coli TB1 by competitive inhibition assay
[11] = target: T3, Low molecular weight phosphotyrosine protein phosphatase; assay: Inhibition of human cloned LMW-PTP isoform 2 expressed in Escherichia coli TB1 by competitive inhibition assay
[12] = target: Insulin receptor (Homo sapiens) (UniProt P06213); assay: Activation of human insulin receptor beta expressed in human HepG2 cells assessed as stimulation of receptor phosphorylation at 10 uM after 90 mins by SDS-PAGE; assay type: cell-based
Method in brief: (§2)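 HepG2 cells grown in DMEM with 10% bovine calf serum, 37 °C, 5% CO2; subconfluent cells serum-starved 20 h. Inhibitor added to medium at 10 µM final, 90 min, 37 °C; 10 nM insulin, 0.5% DMSO and 10 µM orthovanadate as references. Lysis in SDS Laemmli buffer, SDS-PAGE, Western blot for phospho-IRβ, then stripped and reprobed for phospho-Akt, phosphotyrosine and actin. At least three separate experiments.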

[13] = target: Insulin receptor (Homo sapiens) (UniProt P06213); assay: Activation of human insulin receptor beta expressed in human HepG2 cells assessed as increase in tyrosine phosphorylation level at 10 uM after 90 mins by SDS-PAGE; assay type: cell-based; method in brief: as §2
[14] = target: T3, Low molecular weight phosphotyrosine protein phosphatase; assay: Inhibition of human cloned LMW-PTP isoform 1 expressed in Escherichia coli TB1 by mixed type inhibition assay
[15] = target: T3, Low molecular weight phosphotyrosine protein phosphatase; assay: Inhibition of human cloned LMW-PTP isoform 2 expressed in Escherichia coli TB1 by mixed type inhibition assay
[16] = target: T4, Tyrosine-protein phosphatase non-receptor type 1; assay: Inhibition of human cloned PTP1B expressed in Escherichia coli TB1 by mixed type inhibition assay
[17] = target: Insulin receptor (Homo sapiens) (UniProt P06213); assay: Activation of human insulin receptor beta expressed in human HepG2 cells assessed as increase in Akt phosphorylation level at 10 uM after 90 mins by SDS-PAGE; assay type: cell-based; method in brief: as §2
[18] = target: T4, Tyrosine-protein phosphatase non-receptor type 1; assay: Inhibition of human recombinant PTP1B

Insulin receptor (Homo sapiens), sequence (P06213 28-758 limits assumed): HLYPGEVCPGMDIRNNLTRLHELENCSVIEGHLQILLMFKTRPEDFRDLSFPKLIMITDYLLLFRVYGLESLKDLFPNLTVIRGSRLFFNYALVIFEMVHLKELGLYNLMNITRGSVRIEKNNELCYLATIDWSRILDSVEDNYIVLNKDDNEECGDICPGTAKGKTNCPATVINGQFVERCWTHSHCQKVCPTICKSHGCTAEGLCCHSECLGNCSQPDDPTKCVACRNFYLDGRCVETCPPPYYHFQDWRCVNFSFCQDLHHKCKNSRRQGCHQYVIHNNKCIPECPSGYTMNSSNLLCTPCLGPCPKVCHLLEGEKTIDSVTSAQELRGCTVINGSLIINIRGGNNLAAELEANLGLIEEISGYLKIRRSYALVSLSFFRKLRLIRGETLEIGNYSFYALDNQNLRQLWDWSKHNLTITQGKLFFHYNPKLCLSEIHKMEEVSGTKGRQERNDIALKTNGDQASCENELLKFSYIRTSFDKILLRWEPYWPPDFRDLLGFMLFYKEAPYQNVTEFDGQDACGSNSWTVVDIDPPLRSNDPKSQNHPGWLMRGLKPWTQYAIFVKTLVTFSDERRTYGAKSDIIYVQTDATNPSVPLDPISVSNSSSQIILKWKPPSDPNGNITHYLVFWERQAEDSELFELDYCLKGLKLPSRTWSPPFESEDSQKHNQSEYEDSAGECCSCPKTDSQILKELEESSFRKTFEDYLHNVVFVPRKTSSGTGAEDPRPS
Insulin receptor (Homo sapiens), sequence (P06213 763-1382 limits assumed): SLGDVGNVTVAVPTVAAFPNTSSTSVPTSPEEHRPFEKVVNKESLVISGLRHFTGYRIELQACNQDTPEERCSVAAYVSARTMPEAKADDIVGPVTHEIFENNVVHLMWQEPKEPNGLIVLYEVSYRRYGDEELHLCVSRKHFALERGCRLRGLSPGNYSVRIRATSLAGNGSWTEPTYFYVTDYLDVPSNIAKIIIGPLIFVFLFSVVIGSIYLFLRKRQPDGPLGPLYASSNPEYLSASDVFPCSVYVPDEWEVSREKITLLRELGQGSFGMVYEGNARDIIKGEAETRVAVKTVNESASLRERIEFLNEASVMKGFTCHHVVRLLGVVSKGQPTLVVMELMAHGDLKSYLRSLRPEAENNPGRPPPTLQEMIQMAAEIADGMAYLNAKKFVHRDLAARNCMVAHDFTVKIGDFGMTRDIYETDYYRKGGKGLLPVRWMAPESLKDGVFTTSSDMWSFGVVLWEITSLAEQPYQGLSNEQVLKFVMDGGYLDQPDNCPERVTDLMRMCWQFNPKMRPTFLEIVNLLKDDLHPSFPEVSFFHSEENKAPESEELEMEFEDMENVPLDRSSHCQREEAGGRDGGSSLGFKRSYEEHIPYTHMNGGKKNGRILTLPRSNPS

## O=c1cc(-c2ccc(O)cc2)oc2cc(O)c(O)cc12
[1]
  inhibition: 25%
[2]
  inhibition: 10%
[3]
  inhibition: 10%

## O=C(O)c1ccc(-c2ccc(Cc3c(-c4ccc(O)cc4)oc4ccccc4c3=O)cc2)cc1O
[4]
  IC50: 0.7 µM
[5]
  IC50: 5.7 µM
[6]
  IC50: 0.9 µM

## Oc1ccc(-c2ccccc2)cc1O
[1]
  inhibition: 0%
[2]
  inhibition: 0%
[3]
  inhibition: 20%

## O=c1c(Cc2ccc(-c3ccccc3)cc2)c(CCCc2ccc(O)cc2)oc2cc(O)ccc12
[7]
  inhibition: 10%
[8]
  inhibition: 10%
[9]
  inhibition: 0%

## O=c1c(Cc2ccc(-c3ccccc3)cc2)c(-c2ccc(O)cc2)oc2cc(O)c(O)cc12
[4]
  IC50: 1.1 µM
[5]
  IC50: 3 µM
[6]
  IC50: 2 µM
[10]
  Ki: 0.27 µM
[11]
  Ki: 0.34 µM
[12]
  Activity: Active
[13]
  Activity: Active

## O=C(O)c1ccc(-c2ccccc2)cc1O
[1]
  inhibition: 0%
[2]
  inhibition: 0%
[3]
  inhibition: 5%

## O=C(O)c1cccc(-c2ccc(Cc3c(-c4ccc(O)cc4)oc4cc(O)ccc4c3=O)cc2)c1
[4]
  IC50: 11.4 µM
[5]
  IC50: 26.8 µM
[6]
  IC50: 6.2 µM

## O=c1cc(Cc2ccc(O)cc2)oc2cc(O)ccc12
[7]
  inhibition: 10%
[8]
  inhibition: 10%
[9]
  inhibition: 0%

## O=c1c(Cc2cccc(-c3ccc(O)c(O)c3)c2)c(-c2ccc(O)cc2)oc2cc(O)ccc12
[1]
  inhibition: 60%
[2]
  inhibition: 25%
[3]
  inhibition: 50%

## Oc1ccc(-c2ccccc2)c(O)c1
[1]
  inhibition: 0%
[2]
  inhibition: 0%
[3]
  inhibition: 10%

## O=c1c(Cc2ccc(-c3ccccc3)cc2)c(Cc2ccc(O)cc2)oc2ccc(O)cc12
[4]
  IC50: 8.6 µM
[5]
  IC50: 17.2 µM
[9]
  inhibition: 20%

## O=c1c(Cc2ccc(-c3ccccc3)cc2)c(-c2ccc(O)cc2)oc2cc(O)ccc12
[4]
  IC50: 5.7 µM
[5]
  IC50: 13.9 µM
[9]
  inhibition: 4%
[14]
  Ki: 2.5 µM
[15]
  Ki: 7.8 µM
[16]
  Ki: 29.1 µM

## O=c1c(Cc2ccc(-c3ccc(O)cc3)cc2)c(-c2ccc(O)cc2)oc2cc(O)ccc12
[6]
  IC50: 17 µM

## O=C(O)c1ccc(-c2cccc(Cc3c(-c4ccc(O)cc4)oc4cc(O)ccc4c3=O)c2)cc1O
[1]
  inhibition: 5%
[2]
  inhibition: 10%
[3]
  inhibition: 50%

## O=c1c(Cc2ccc(-c3ccc(O)c(O)c3)cc2)c(-c2ccc(O)cc2)oc2ccccc12
[4]
  IC50: 14.3 µM
[5]
  IC50: 12.6 µM
[6]
  IC50: 5 µM

## O=c1c(Cc2ccc(-c3ccccc3)cc2)c(CCc2ccc(O)cc2)oc2cc(O)ccc12
[4]
  IC50: 6.5 µM
[5]
  IC50: 17.3 µM
[9]
  inhibition: 20%

## O=c1c(Cc2ccc(-c3ccc(O)c(O)c3)cc2)c(-c2ccc(O)cc2)oc2cc(O)ccc12
[4]
  IC50: 7.4 µM
[5]
  IC50: 12.4 µM
[6]
  IC50: 7.7 µM
[14]
  Ki: 2.23 µM
[15]
  Ki: 2.68 µM
[12]
  Activity: Active
[17]
  Activity: Active
[13]
  Activity: Active

## O=c1c(Cc2ccccc2)c(Cc2ccc(O)cc2)oc2cc(O)ccc12
[7]
  inhibition: 10%
[8]
  inhibition: 10%
[9]
  inhibition: 0%

## O=c1c(Cc2ccc(-c3ccccc3)cc2)c(Cc2ccc(O)cc2)oc2cc(O)ccc12
[4]
  IC50: 5.3 µM
[5]
  IC50: 17.5 µM
[9]
  inhibition: 10%

## O=C(O)c1ccc(-c2ccc(Cc3c(-c4ccc(O)cc4)oc4cc(O)ccc4c3=O)cc2)cc1O
[4]
  IC50: 1.3 µM
[5]
  IC50: 2.2 µM
[6]
  IC50: 1 µM
[12]
  Activity: Active
[17]
  Activity: Active
[13]
  Activity: Active

## O=C(c1ccc(O)cc1)c1oc2ccccc2c1-c1ccc(-c2ccc(O)cc2)cc1
[18]
  IC50: 1.08 µM
